# EBV gp42 block – blocks Epstein-Barr virus glycoprotein 42 binding; Q1HVG2; Fluorescence polarization binding assay, mP read-out; inhibition, % (tested at 21.74 µM); hit rate 0.42% among 220,000; AID 1085; in the data active means inhibition above about 50%
# eIF4E 4G PPI – blocks eIF4E binding to eIF4G. P63073+Q04637. TR-FRET eIF4E-eIF4GI(517-606) binding, 2 h. inhibition, % at 21.7 µM. hit rate 0.37% among 220,000. AID 782;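 further: 0% = full FRET control wells and 100% = background wells lacking eIF4GI fragment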
# NCF1 inh – p47phox (human) inhibition | p47phox/p22phox peptide binding, fluorescence polarization, 2 h | AID 1274 | P14598 | inhibition, % at 24.7 µM | hit rate 0.53% among 220,000;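 further: 0% = p47phox with labelled peptide and 100% = labelled peptide alone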
# Target sequence (P14598 whole entry, looked up): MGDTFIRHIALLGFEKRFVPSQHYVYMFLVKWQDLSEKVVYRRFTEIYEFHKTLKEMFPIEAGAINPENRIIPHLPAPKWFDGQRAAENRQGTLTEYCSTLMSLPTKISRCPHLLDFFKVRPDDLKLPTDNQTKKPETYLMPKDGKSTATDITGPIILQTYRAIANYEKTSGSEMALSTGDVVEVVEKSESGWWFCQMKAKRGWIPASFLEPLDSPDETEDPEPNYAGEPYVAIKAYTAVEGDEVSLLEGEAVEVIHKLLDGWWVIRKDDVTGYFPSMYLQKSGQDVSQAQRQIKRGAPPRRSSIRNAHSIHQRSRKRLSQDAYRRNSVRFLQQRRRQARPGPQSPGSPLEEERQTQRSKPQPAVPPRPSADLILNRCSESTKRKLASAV
# RBBP9 inh – inhibitors of human serine hydrolase RBBP9 | O75884 | recombinant RBBP9, FP-Rh probe fluorescence polarization | inhibition, % at 7.94 µM | hit rate 0.2% among 220,000 | AID 1515;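 active means inhibition above the campaign mean of all tested compounds plus 3 SD, cut at about 14% in these data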;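 further: plate controls were DMSO wells with RBBP9 for no effect and wells lacking RBBP9 protein for full effect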
# Target sequence (O75884 whole entry, looked up): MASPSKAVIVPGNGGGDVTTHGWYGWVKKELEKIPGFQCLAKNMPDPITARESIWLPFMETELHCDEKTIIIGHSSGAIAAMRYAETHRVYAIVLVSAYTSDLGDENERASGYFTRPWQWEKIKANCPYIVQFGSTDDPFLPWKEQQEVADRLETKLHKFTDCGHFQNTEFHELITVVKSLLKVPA
#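 Test system: recombinant human RBBP9. Quantity: 2.5 µM RBBP9 dispensing solution, before mixing. Detection: FP readout at 525/598 nm. Reagent: Serine-hydrolase probe FP-Rh, 375 nM pre-mixing. Measure: % inhibition. Control set: DMSO-treated enzyme wells and wells lacking RBBP9. Buffer or medium: Tris-NaCl-Pluronic buffer, pH 8.0. Times: preincubation 30 min plus labeling 45 min at 25 °C.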
# WT yeast gro inh – growth inhibition of WT yeast, mitochondrial fusion screen | mitochondrial fusion phenotypic screen, WT strain | inhibition, % at 10 µM | hit rate 2.1% among 190,000 | AID 1362; in the data active means inhibition above about 58%; tested in S. cerevisiae
# 14-3-3 Bad PPI – disrupts binding of bovine 14-3-3 zeta to phospho-Bad peptide. P63103. TR-FRET 14-3-3zeta/Dy647-pBad peptide displacement, 1 h. inhibition, % at 21.7 µM. hit rate 0.71% among 220,000. AID 781;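 active means inhibition above about 70%, limit read from the data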;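 further: 0% = full 14-3-3 plus peptide FRET controls and 100% = background without 14-3-3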
# The depositor's hits bear a star; x = not tested or not shown; [ ] = dose if it differs, or a comment. The list is not random: actives were taken first. Their share in the collection is about 3.7%.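 How the source made its calls, unless noted: active means inhibition above about 30% (limit read from the data); inactive means the rest.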
SMILES,EBV gp42 block,eIF4E 4G PPI,NCF1 inh,RBBP9 inh,WT yeast gro inh,14-3-3 Bad PPI
Cc1cc(F)ccc1NCc1cccnc1,-13.7,0.7,-4.3,-5.2,-9.8,2.7
C=C(C)Cn1c(C2CC(=O)N(Cc3ccccc3)C2)nc2ccccc21 (stereo not drawn),x,x,x,x,11.1,x
CC(C)/C(=N\NC(=O)Nc1ccccc1)c1ccccc1,-2.2,-1.9,-16.1,-4.6,24.1,2.2
CC(C)(C)c1cc(-c2n[nH]c(=S)n2-c2ccc(Cl)cc2)n[nH]1,-3.7,6.0,-0.1,-11.4,x,-5.0
O=C(CCN1CCCCC1)NNC(=O)C12CC3CC(CC(C3)C1)C2,-5.5,1.6,-5.0,3.2,6.2,-2.3
Brc1ccc2c(c1)OCCOCCOc1cc(Br)ccc1OCCOCCOCCO2,-5.0,-4.7,-34.3,-12.3,79.9*,-1.0
Cc1nc(SCc2c(F)cccc2Cl)n[nH]1,-5.5,-5.5,-7.8,-10.2,1.3,84.6*
Cc1nn2c(NC(C)C)c3c(nc2c1-c1ccccc1)CCC3,-24.0,1.8,-6.8,-10.4,x,7.3
CN1CC(=O)Nc2ccc(F)cc2C1=O,-8.3,1.8,-7.7,-4.0,59.7*,-7.3
CCCn1c(O)c(N=Nc2ccc3ccccc3n2)c2ccccc21,62.6*,9.8,-107.1,0.0,17.6,-10.3
COC(=O)CCCC1=CC2=C(c3ccccc3)C(=O)C(C)(OC(=O)C3CCCC3)C(=O)C2=CN1CC1CC1 (stereo not drawn),-6.7,89.4*,-15.2,x,x,-2.8
Cc1ccc(-c2cc(-c3ccccc3C)[nH]n2)c(O)c1,-8.6,5.8,-12.7,-18.2,65.2*,0.0
Brc1cccc(C2CC(c3ccccc3)n3nnnc3N2)c1 (stereo not drawn),-11.0,33.8*,-9.0,-3.7,-1.5,1.2
O=C(NCC1CCCO1)c1ccc(CNS(=O)(=O)c2cccc(Cl)c2)cc1 (stereo not drawn),-13.5,4.5,-18.5,0.1,3.3,-7.3
O=C(O)c1cccc(N=NN2CCOCC2)c1,-19.6,2.1,-7.5,0.3,-12.0,-5.9
CC1C/C(=N\NC(=S)NCc2ccccc2)CC(C)(C)C1 (stereo not drawn),-23.3,-2.8,-0.7,-0.7,64.2*,-11.3
CC(=O)Nc1ccc(Nc2nc(Cl)nc(Nc3ccc(NC(C)=O)cc3)n2)cc1,-20.9,-6.6,-8.1,3.7,1.8,-8.2
COc1ccc(NS(=O)(=O)c2ccc(O)c(C(=O)OCC(=O)Nc3ccc4c(c3)OCCO4)c2)cc1,-11.4,14.6,-15.2,-5.9,-14.4,31.3
CC(C)c1ccc(-n2c(-c3ccccc3)c[n+]3c2CCc2ccccc2-3)cc1,-7.8,1.4,5.1,-4.1,48.5,2.0
N#Cc1cc(C(=O)c2ccccc2O)cn(-c2nccs2)c1=O,50.9*,-2.0,-42.4,-9.1,22.9,4.7
CCOC(=O)c1cnc(/N=C/N(C)C)s1,-15.9,1.6,5.3,0.8,-4.8,96.9*
O=C(COC(=O)c1ccc(Cl)cc1O)NCCN1C(=O)CSC1=O,-22.3,-7.5,1.3,-7.1,x,96.9*
O=S(=O)(c1ccc(Br)s1)N1CCNCC1,-8.3,-10.6,12.1,-1.2,x,-1.5
NS(=O)(=O)c1ccc(NC(=O)C(=O)NCCC(=O)O)cc1,-2.5,5.3,-4.0,-5.3,x,1.0
O=C(Nn1cnnc1)c1cc(-c2cccc(Br)c2)nc2ccccc12,-24.6,-0.6,-21.6,-4.6,x,-1.6
SMILES,EBV gp42 block,eIF4E 4G PPI,NCF1 inh,RBBP9 inh,WT yeast gro inh,14-3-3 Bad PPI
Cc1ccc(S(=O)(=O)CC(=O)c2ccc3c(c2)OCCO3)cc1,-3.4,5.8,-1.9,-10.9,x,1.2
COC(=O)N/N=C/c1cn(Cc2ccccc2F)c2ccccc12,-6.3,0.2,-5.9,-0.6,x,-2.9
Cc1ccc(NC(=S)N/N=C2/CCCCc3ccccc32)cc1,-2.2,-7.9,-8.5,-4.4,x,-10.8
CCNc1ccc(C(=O)OCC(=O)NC(C)c2ccccc2)cc1[N+](=O)[O-] (stereo not drawn),-13.0,46.1*,-0.3,-3.1,-3.5,-11.5
CC1(C)NC(=O)N(CC(O)COC2CCCCC2)C1=O (stereo not drawn),-0.9,-2.8,40.8*,-10.0,-13.4,1.8
CC(C)CNC(=O)C1CC(=O)OC12CCCCC2 (stereo not drawn),-18.1,0.5,-6.6,-4.1,8.4,8.5
CC(C)Nc1nc2ccccc2c(=O)[nH]1,1.2,2.6,-4.3,8.8,5.9,89.9*
Nc1ccc2c(c1)C(=O)C(=O)c1ccccc1-2,-29.6,15.9,-4.6,-9.1,97.4*,35.3
Cc1ccc(NC(=O)NC(=O)CN2C(=O)NC3(CCCCCCC3)C2=O)c(C)c1,-8.0,0.1,-16.1,-3.4,18.7,71.4*
CC(=O)NS(=O)(=O)c1ccc(NC(=O)c2ccc3c(c2)C(=O)N(CCC(C)C)C3=O)cc1,0.6,16.5,59.3*,-6.0,-5.1,-0.3
CCOC(=O)c1c(NC(=O)c2cc(C)on2)c2cc([N+](=O)[O-])ccc2n1C,-12.3,-3.0,3.3,-7.0,x,45.2
Cn1c(CCC(=O)OCC(=O)NCc2ccc3c(c2)OCO3)nc(=O)c2ccccc21,-1.1,-3.4,3.1,-12.7,-4.2,-0.2
C#CCOCCOCCOCCNc1nc(N2CCN(C(=O)[C@H](Cc3ccc(O)cc3)n3cc([C@@H](N)C(C)CC)nn3)CC2)nc(N2CCN(C(=O)[C@H](Cc3cc4ccccc4[nH]3)n3cc([C@@H](N)Cc4ccc(O)cc4)nn3)CC2)n1 (stereo partly drawn),-1.6,-3.0,33.0*,x,x,38.8
Cc1cccc(-c2ncc(CN3CCCC(CO)(Cc4cccc(Cl)c4)C3)cn2)c1 (stereo not drawn),-33.4,1.1,-46.6,-7.3,62.6*,-14.7
O=C(CNC(=O)c1ccncc1)N/N=C/c1ccc(O)cc1O,-5.6,1.4,-5.8,3.2,x,-23.7
CC(C)(C)c1ccc(CN2N=C(/C=C/c3ccccc3)CCC2=O)cc1,-13.5,2.9,-18.5,-1.6,71.7*,-14.0
COC(=O)c1ccc(Oc2nc(NC(C)C)nc(NC(C)C)n2)cc1,2.3,97.2*,20.3,-9.4,x,4.4
CCn1c(-c2csc3ccccc23)n[nH]c1=S,0.7,-6.1,-5.1,-5.6,-14.9,-29.6
C[C@@H](NC(=O)c1coc(=O)c(Br)c1)c1ccccc1,-7.2,-1.8,-14.9,-3.0,-3.8,13.1
O=C(NCCc1ccccc1)C1CCN(C(=O)c2ccc([N+](=O)[O-])cc2)CC1,-6.3,2.8,3.0,-4.9,-13.0,-9.5
CCOC(=O)c1c(NC(=O)C(C)N2CCN(C(=O)c3ccco3)CC2)sc2c1CCCC2 (stereo not drawn),-27.9,2.4,-11.2,2.0,69.6*,5.3
Cc1nn(-c2ccccc2)nc1-c1nnc(-c2ccc(C(F)(F)F)cc2)o1,-5.8,-2.6,-3.0,-8.3,x,4.3
COc1ccc(/C=C(/C#N)C(=O)Nc2cc(C)ccc2C)cc1C(=O)O,-5.6,3.3,163.3*,-2.6,-16.0,5.0
O=C(N/N=C/c1c(Cl)cccc1Cl)c1n[nH]c2c1CCCC2,-1.7,0.3,5.3,0.1,74.7*,8.8

# Source: PubChem
